For twelve molecules, MIC, Activity and IC50 results are on record in ChEMBL document CHEMBL2040807, “Facile synthesis, cytotoxic and antimicrobial activity studies of a new group of 6-aryl-3-[4-(methylsulfonyl)benzyl]-7H-[1,2,4]triazolo[3,4-b][1,3,4]thiadiazines” (Eur J Med Chem, 2012).

Each structure is given as a SMILES string. In brackets after ≈: the same amount, converted by molar mass. Activity calls are given as the source filed them.

One assay has as its system Bacillus cereus. Put plainly: Antibacterial activity against Bacillus cereus after 16 hrs by broth dilution method. The assay is classed as functional. In a few lines: (§1)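 Compound stocks at 1 mg/mL in DMF, serially twofold diluted in trypticase soya broth tubes. Organisms were grown 6 h at 37 °C in trypticase soya broth, adjusted to McFarland […] (10^8 cfu/mL) in PBS, then diluted 10^3-fold in broth to 10^5 cfu/mL; 1 mL of this inoculum was added per tube. Tubes were incubated 16 h at 37 °C, with inoculum and broth controls. MIC was read as the lowest concentration with no visible growth.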
(In general: In broth dilution the organism is exposed to a series of concentrations in liquid medium.)

A further assay relates to Escherichia coli. The assay is described as follows: Antibacterial activity against Escherichia coli after 16 hrs by broth dilution method. The assay is classed as functional. In short, it runs like this:
as §1

Another assay has as its system Pseudomonas aeruginosa. Put plainly: Antibacterial activity against Pseudomonas aeruginosa after 16 hrs by broth dilution method. In kind it is functional. In short, it runs like this: as §1
The test system of a further assay is Staphylococcus aureus. The assay is described as follows: Antibacterial activity against Staphylococcus aureus after 16 hrs by broth dilution method. In kind it is functional. In a few lines: as §1
In assay [1] the test system is HT-29. Put plainly: Cytotoxicity against human HT-29 cells assessed as cell death at 2.5 uM after 48 hrs by MTT assay. The assay is classed as functional.
Assay [2] relates to RAW264.7. The assay is described as follows: Cytotoxicity against mouse RAW264.7 cells assessed as cell death at 2.5 uM after 48 hrs by MTT assay. In kind it is functional. On the technique in general: Tetrazolium assays rely on reduction of a dye to a coloured formazan, in cell work by metabolically active cells.
In assay [3] the test system is RAW264.7. Put plainly: Cytotoxicity against mouse RAW264.7 cells assessed as cell death at 12.5 uM after 48 hrs by MTT assay. The settings on record: pooled result: one value given for 2 cell lines, strains, targets or settings. In kind it is functional. In short, it runs like this: (§2)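 Both cell lines were seeded at 1×10⁴ cells per well, with viability checked first by trypan blue exclusion. Compounds were tested in triplicate for 48 h at 37 °C in 5% CO₂. Medium was then replaced with serum-free DMEM, MTT was added, and plates were held 3 h at 37 °C. Formazan was dissolved in DMSO for 15 min and read at 570 nm. % cell death = (A_DMSO − A_sample)/A_DMSO × 100.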

The test system of assay [4] is RAW264.7. Put plainly: Cytotoxicity against mouse RAW264.7 cells assessed as cell death at 100 uM after 48 hrs by MTT assay. The assay is classed as functional. The settings on record: pooled result: one value given for 2 cell lines, strains, targets or settings. In a few lines: as §2
In assay [5] the test system is RAW264.7. The assay is described as follows: Cytotoxicity against mouse RAW264.7 cells after 48 hrs by MTT assay. In kind it is functional, cell-based. The following applies: RAW264.7, 48 h. In a few lines:
(§3)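 Cells seeded at 1 x 10^4 per well (viability by Trypan blue exclusion) and treated in triplicate at 100, 50, 25 and […], 48 h at 37 °C, 5% CO2. Medium was then replaced with serum-free DMEM plus MTT for 3 h. Formazan was dissolved in DMSO for 15 min at 37 °C and read at 570 nm. % cell death was taken relative to vehicle (DMSO) control, and IC50 derived from it.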

Assay [6] concerns HT-29. Put plainly: Cytotoxicity against human HT-29 cells after 48 hrs by MTT assay. The assay is classed as functional, cell-based. The settings on record: HT-29, 48 h. In short, it runs like this:
as §3

The next assay has as its system Candida albicans. The assay is described as follows: Antifungal activity against Candida albicans after 16 hrs by broth dilution method. The assay is classed as functional. In a few lines: as §1
Assay [7] concerns RAW264.7. Put plainly: Cytotoxicity against mouse RAW264.7 cells assessed as cell death at 25 uM after 48 hrs by MTT assay. In kind it is functional. The following applies: pooled result: one value given for 2 cell lines, strains, targets or settings. In a few lines:
as §2

The test system of assay [8] is RAW264.7. Put plainly: Cytotoxicity against mouse RAW264.7 cells assessed as cell death at 50 uM after 48 hrs by MTT assay. The assay is classed as functional. The following applies: pooled result: one value given for 2 cell lines, strains, targets or settings. In short, it runs like this: as §2
Assay [9] concerns HT-29. The assay is described as follows: Cytotoxicity against human HT-29 cells assessed as cell death at 12.5 uM after 48 hrs by MTT assay. The assay is classed as functional. The following applies: pooled result: one value given for 2 cell lines, strains, targets or settings. In a few lines:
as §2

The test system of assay [10] is HT-29. Put plainly: Cytotoxicity against human HT-29 cells assessed as cell death at 25 uM after 48 hrs by MTT assay. The assay is classed as functional. The settings on record: pooled result: one value given for 2 cell lines, strains, targets or settings. In a few lines: as §2

The term MIC denotes the smallest concentration in the dilution series that meets the test's criterion for growth inhibition. Read a high MIC as weaker potency. With `CC1(C)S[C@@H]2[C@H](NC(=O)Cc3ccccc3)C(=O)N2[C@H]1C(=O)O` [PENICILLIN G], the MIC in the assay on Bacillus cereus, against Escherichia coli, in the assay with Pseudomonas aeruginosa and in the assay on Staphylococcus aureus was 0.12 µg/mL (≈ 0.359 µM) in each case.
Consider `COc1cccc2c1C(=O)c1c(O)c3c(c(O)c1C2=O)C[C@@](O)(C(=O)CO)C[C@@H]3O[C@H]1C[C@H](N)[C@H](O)[C@H](C)O1` [DOXORUBICIN], for which the Activity in the assay with HT-29 [1] and in the assay with RAW264.7 [2] was 78.2% in each case.
The term IC50 denotes the concentration that gives 50% inhibition. In the case of `CS(=O)(=O)c1ccc(Cc2nnc3n2N=C(c2cc(Cl)sc2S(N)(=O)=O)CS3)cc1`, the Activity worked out at 22.8% in the assay with RAW264.7 [3], 35.22% in the assay with RAW264.7 [4], 18.66% in the assay on RAW264.7 [7] and 27.46% with RAW264.7 [8]. Moreover, the MIC in the assay with Bacillus cereus was 12.5 µg/mL (≈ 24.8 µM); with Escherichia coli it was 6.25 µg/mL (≈ 12.4 µM); in the assay with Candida albicans, 6.25 µg/mL (≈ 12.4 µM); in the assay on Pseudomonas aeruginosa it was 6.25 µg/mL (≈ 12.4 µM); against Staphylococcus aureus it was 12.5 µg/mL (≈ 24.8 µM). The IC50 in the assay with RAW264.7 [5] and in the assay on HT-29 [6] was greater than 100 µM throughout.
Turning to `CS(=O)(=O)c1ccc(Cc2nnc3n2N=C(c2ccc(O)c(C(N)=O)c2)CS3)cc1`, the Activity is given as 24.81% with RAW264.7 [3], 37.08% with RAW264.7 [4], 24.66% in the assay on RAW264.7 [7] and 33.06% in the assay with RAW264.7 [8]. Further, the MIC was 3.12 µg/mL (≈ 7.05 µM) in the assay with Bacillus cereus; 6.25 µg/mL (≈ 14.1 µM) in the assay with Escherichia coli; 3.12 µg/mL (≈ 7.05 µM) in the assay on Candida albicans; 6.25 µg/mL (≈ 14.1 µM) with Pseudomonas aeruginosa; 12.5 µg/mL (≈ 28.2 µM) against Staphylococcus aureus. Besides, the IC50 with RAW264.7 [5] and in the assay on HT-29 [6] was greater than 100 µM throughout.
For `Cc1ccc(C2=Nn3c(Cc4ccc(S(C)(=O)=O)cc4)nnc3SC2)cc1`, the result in the assay with RAW264.7 [3] and with HT-29 [9] was inactive. Further, the Activity is 38.53% with RAW264.7 [4], 1.26% in the assay on RAW264.7 [7] and 37.91% with RAW264.7 [8]. Besides, the MIC was determined as 12.5 µg/mL (≈ 31.4 µM) against Bacillus cereus; 12.5 µg/mL (≈ 31.4 µM) against Escherichia coli; 1.56 µg/mL (≈ 3.92 µM) in the assay with Candida albicans; 12.5 µg/mL (≈ 31.4 µM) against Pseudomonas aeruginosa; 12.5 µg/mL (≈ 31.4 µM) in the assay on Staphylococcus aureus. Further, the IC50 with RAW264.7 [5] and in the assay with HT-29 [6] was greater than 100 µM each time.
As for `CS(=O)(=O)c1ccc(Cc2nnc3n2N=C(c2ccc(Cl)cc2Cl)CS3)cc1`, the Activity with RAW264.7 [3] was determined as 27.99%; with RAW264.7 [4], 30.99%; with RAW264.7 [7], 24.19%; in the assay on RAW264.7 [8], 27.33%. For the same molecule, the MIC was found to be 6.25 µg/mL (≈ 13.8 µM) against Bacillus cereus; 3.12 µg/mL (≈ 6.89 µM) against Escherichia coli; 6.25 µg/mL (≈ 13.8 µM) in the assay on Candida albicans; 6.25 µg/mL (≈ 13.8 µM) against Pseudomonas aeruginosa; 12.5 µg/mL (≈ 27.6 µM) in the assay on Staphylococcus aureus. Besides, the IC50 in the assay on RAW264.7 [5] and in the assay on HT-29 [6] was greater than 100 µM each time.
As to `CS(=O)(=O)c1ccc(Cc2nnc3n2N=C(c2cc4ccccc4c(=O)o2)CS3)cc1`, the Activity in the assay on RAW264.7 [3] is reported as 22.43%; in the assay on RAW264.7 [4], 10.63%; with RAW264.7 [7] it was 25.58%; in the assay on RAW264.7 [8] it was 14.86%. Moreover, the MIC in the assay on Bacillus cereus amounted to 6.25 µg/mL (≈ 13.8 µM); in the assay with Escherichia coli it was 6.25 µg/mL (≈ 13.8 µM); against Candida albicans, 3.12 µg/mL (≈ 6.91 µM); in the assay on Pseudomonas aeruginosa, 6.25 µg/mL (≈ 13.8 µM); against Staphylococcus aureus it was 6.25 µg/mL (≈ 13.8 µM). Also, the IC50 in the assay on RAW264.7 [5] and with HT-29 [6] was greater than 100 µM throughout.
`OC(Cn1cncn1)(Cn1cncn1)c1ccc(F)cc1F` [FLUCONAZOLE]: the minimum inhibitory concentration (MIC) with Candida albicans came to 0.8 µg/mL (≈ 2.61 µM).
In the case of `CS(=O)(=O)c1ccc(Cc2nnc3n2N=C(c2cc(Cl)cc4c2-c2ccc(Cl)cc2C4)CS3)cc1`, the Activity with RAW264.7 [3] is 41.05%; with RAW264.7 [4], 50.33%; with RAW264.7 [7], 44.8%; with RAW264.7 [8], 43.12%. Besides, the MIC against Bacillus cereus stood at 6.25 µg/mL (≈ 11.5 µM); against Escherichia coli, 6.25 µg/mL (≈ 11.5 µM); against Candida albicans it was 6.25 µg/mL (≈ 11.5 µM); with Pseudomonas aeruginosa, 3.12 µg/mL (≈ 5.77 µM); against Staphylococcus aureus, 12.5 µg/mL (≈ 23.1 µM). Besides, the IC50 with RAW264.7 [5] and in the assay on HT-29 [6] was 100 µM throughout.
For `CS(=O)(=O)c1ccc(Cc2nnc3n2N=C(c2ccc(-c4ccccc4)cc2)CS3)cc1`, the Activity with RAW264.7 [3] is given as 58.2%; in the assay with RAW264.7 [4], 74.77%; in the assay on RAW264.7 [7], 60.19%; in the assay on RAW264.7 [8], 67.93%. The MIC against Bacillus cereus, in the assay on Escherichia coli, in the assay with Candida albicans, in the assay with Pseudomonas aeruginosa and against Staphylococcus aureus was 6.25 µg/mL (≈ 13.6 µM) throughout. In addition, the 50% inhibitory concentration (IC50) in the assay with RAW264.7 [5] and in the assay with HT-29 [6] was 12.5 µM each time.
As for `CS(=O)(=O)c1ccc(Cc2nnc3n2N=C(c2ccccc2)CS3)cc1`, the Activity was determined as 41.97% with RAW264.7 [3], 55.51% in the assay on RAW264.7 [4], 50.95% with RAW264.7 [7] and 46.73% with RAW264.7 [8]. The minimum inhibitory concentration (MIC) against Bacillus cereus turned out to be 6.25 µg/mL (≈ 16.3 µM); in the assay with Escherichia coli it was 6.25 µg/mL (≈ 16.3 µM); in the assay with Candida albicans, 25 µg/mL (≈ 65 µM); against Pseudomonas aeruginosa, 6.25 µg/mL (≈ 16.3 µM); in the assay on Staphylococcus aureus, 6.25 µg/mL (≈ 16.3 µM). The half-inhibitory concentration (IC50) with RAW264.7 [5] and in the assay with HT-29 [6] was 25 µM throughout.
As for `CS(=O)(=O)c1ccc(Cc2nnc3n2N=C(c2cc(Cl)sc2Cl)CS3)cc1`, the outcome with RAW264.7 [3], in the assay with HT-29 [9], in the assay on RAW264.7 [7] and in the assay with HT-29 [10] was inactive. For the same molecule, the Activity in the assay with RAW264.7 [4] stood at 47.27%; in the assay on RAW264.7 [8] it was 25.54%. In addition, the MIC is 6.25 µg/mL (≈ 13.6 µM) in the assay with Bacillus cereus; 6.25 µg/mL (≈ 13.6 µM) against Escherichia coli; 3.12 µg/mL (≈ 6.8 µM) against Candida albicans; 6.25 µg/mL (≈ 13.6 µM) against Pseudomonas aeruginosa; 6.25 µg/mL (≈ 13.6 µM) in the assay on Staphylococcus aureus. Moreover, the IC50 in the assay with RAW264.7 [5] and with HT-29 [6] was greater than 100 µM throughout.
